Hits are enriched below; roughly 6.1% of the tested compounds scored in any of these assays.
hDAT+cocaine: changed hDAT dopamine uptake under cocaine IC80, either direction, primary screen, cocaine antagonist project, cell-based, LLC-PK1 hDAT, [14C]-dopamine uptake, MLSMR; LLC-PK1 hDAT cells, [14C]-dopamine uptake with cocaine IC80; actives deviate in either direction; B-score at 10 µM; hit rate 1.3% among 110,000;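 active = Z score or B-score, a plate-position-corrected score, falls beyond the plate's 99.7% confidence bounds, in either direction; inactive = both scores lie inside the 99.7% bounds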
Target sequence (Q01959 whole entry, looked up): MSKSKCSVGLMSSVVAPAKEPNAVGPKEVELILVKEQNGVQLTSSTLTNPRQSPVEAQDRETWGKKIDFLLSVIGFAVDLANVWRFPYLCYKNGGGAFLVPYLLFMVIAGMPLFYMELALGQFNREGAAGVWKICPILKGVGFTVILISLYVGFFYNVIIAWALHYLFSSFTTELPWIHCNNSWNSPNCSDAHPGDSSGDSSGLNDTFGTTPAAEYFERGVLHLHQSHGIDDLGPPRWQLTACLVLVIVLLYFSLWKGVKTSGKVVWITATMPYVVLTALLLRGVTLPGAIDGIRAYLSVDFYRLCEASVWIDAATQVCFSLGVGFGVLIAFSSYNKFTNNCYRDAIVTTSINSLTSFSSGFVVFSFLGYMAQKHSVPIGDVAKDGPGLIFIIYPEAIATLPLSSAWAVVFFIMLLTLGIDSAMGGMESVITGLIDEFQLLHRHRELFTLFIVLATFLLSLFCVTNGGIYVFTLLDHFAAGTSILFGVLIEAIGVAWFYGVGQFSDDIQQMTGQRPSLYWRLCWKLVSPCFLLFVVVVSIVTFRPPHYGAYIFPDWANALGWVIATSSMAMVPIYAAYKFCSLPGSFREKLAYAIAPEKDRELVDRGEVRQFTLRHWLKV
WT yeast gro inh: growth inhibition of WT strain, primary screen, mitochondrial fusion inhibitor project, WT and mutant strains, chemical genetic. mitochondrial fusion phenotypic screen. inhibition, % at 10 µM. hit rate 2.1% among 190,000. AID 1362, 2008; in the data active = inhibition above about 58%; tested in S. cerevisiae
RAM inhibit: inhibitors of the yeast RAM network, primary screen, dse1pr::URA3 reporter, 5-FOA selection; S. cerevisiae dse1pr::URA3 reporter, 5-FOA growth OD615, 2 d; analog-sensitive cbk1-as2 kinase mutant strain; inhibition, % at 50 µM; hit rate 1.8% among 190,000; AID 868, 2007;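 active = inhibition above a set limit, 3 SD over mean compound inhibition, cut at about 8.4% in these data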;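 note: inhibition rescues growth on 5-FOA so higher OD means more RAM inhibition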
Yeast life ext: compounds extending yeast replicative lifespan, primary screen, S. cerevisiae, OD615 | inhibition of the nicotinamide effect, % at 10 µM | AID 775, 2007 | S. cerevisiae growth with nicotinamide; deaD strain in restrictive glucose medium | hit rate 0.68% among 130,000;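 active = inhibition above a set limit, placed 3 SD over the median of all compounds, cut at about 26% in these data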
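assay system = DeaD-strain S. cerevisiae | measured by = absorbance at 615 nm | probe or stimulus = nicotinamide 1.5 mM | buffer or medium = CSMM-D glucose medium, restrictive | times = 48 h at 30 °C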
Measles CPE: compounds protecting cells from measles virus cytopathic effect, primary screen, measles RdRp inhibitor project, single point, MLSMR library, absorbance | protection (pct of control), % at 4 µM | Measles virus-infected cells, CPE protection | hit rate 1.5% among 140,000; in the data active = protection mostly above about 24%, no sharp cut-off; inactive = mostly below about 26%
BB579 growth dn: growth inhibitors of yeast BB579 in restrictive medium, primary screen, yeast lifespan-shortening project, S. cerevisiae; inhibition, % at 10 µM; OD615, 48 h; hit rate 0.51% among 140,000;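 active = inhibition above a set limit, 3 SD over the mean compound inhibition, cut at about 44% in these data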
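Assay system – yeast BB579 (DeaD) · Dosing – single compound dose of 10 µM, 0.25% DMSO final · Detection – OD615 turbidity measurement · Buffer or medium – CSMM-D restrictive synthetic medium containing dextrose (glucose) · Benchmarks – positive control amphotericin B 10 µg/mL · Incubation – 48 h exposure, 30 °C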
Large screens that a line does not name were inactive.

CN1CCN(NC(=S)NC2CCCC2)CC1	none (no result: hDAT+cocaine, Yeast life ext, Measles CPE, BB579 growth dn)
CC(=O)c1cc2c(cc1NC(=O)CN1CCCCC1C)OCO2 (stereo unspecified)	none
CC(/C=N/Nc1nc2ccccc2[nH]1)=C\c1ccccc1	WT yeast gro inh 90 (no result: hDAT+cocaine)
COc1cc(/C=N/Nc2ccc(Cl)c(C(=O)O)c2)ccc1OCC(=O)N1C(C)CCCC1C (stereo unspecified)	none (no result: hDAT+cocaine, Yeast life ext, Measles CPE, BB579 growth dn)
CC(=O)Nc1ccc(NC(=O)CCC(=O)OCC(=O)c2cccc([N+](=O)[O-])c2)cc1	none (no result: hDAT+cocaine, Yeast life ext, Measles CPE, BB579 growth dn)
CCOC(=O)c1cc2c(ccn2C)n1Cc1ccccc1Cl	WT yeast gro inh 68.5 (no result: hDAT+cocaine, Yeast life ext, Measles CPE, BB579 growth dn)
COc1ccc(Nc2c3c(nc4c(-c5ccccc5)c(C)nn24)CCC3)cc1	WT yeast gro inh 62 (no result: hDAT+cocaine)
CCOC(=O)C1=C(NC(=S)NC(=O)c2ccccc2)c2ccccc2CC1(C)CC (stereo unspecified)	WT yeast gro inh 70, RAM inhibit 11 (no result: hDAT+cocaine)
Cc1ccc(S(=O)(=O)N2CCCCC2)cc1NC(=O)COC(=O)Cc1cccc(C(F)(F)F)c1	RAM inhibit 9.2 (no result: hDAT+cocaine)
O=C(Nc1ccc(Cl)cn1)c1ccc(COc2ccccc2Br)o1	RAM inhibit 11.1 (no result: hDAT+cocaine, Yeast life ext, Measles CPE, BB579 growth dn)
CCCCOc1ccc(CNC(=O)NS(=O)(=O)c2ccc(OCC)cc2)cc1	hDAT+cocaine -9.1
CC(=O)c1ccc(OCc2cccc(C(F)(F)F)c2)cc1O	none (no result: hDAT+cocaine, Yeast life ext, Measles CPE, BB579 growth dn)
O=C(c1ccccc1)c1cncc(Br)c1	hDAT+cocaine -8.1
O=C1Nc2ccccc2S/C1=C/Nc1cccc(Cl)c1	RAM inhibit 8.4
C/C(CC(=O)Nc1cc(C)cc(C)c1)=N\NC(=O)c1ccccn1	Measles CPE 68.8 (no result: hDAT+cocaine)
O=C(CCCN1C(=O)C2CCCCN2C1=O)N1CCN(c2ccc([N+](=O)[O-])cc2)CC1 (stereo unspecified)	none
Cc1c(C(=O)NCCSCc2ccc(Cl)cc2Cl)cccc1[N+](=O)[O-]	WT yeast gro inh 68.8, RAM inhibit 10.8
C[C@@H]1CC=C[C@H]2[C@H]1C(=O)N(Cc1ccccc1)[C@H]2c1ccc2ccccc2c1Br	none (no result: WT yeast gro inh, RAM inhibit, Yeast life ext, Measles CPE, BB579 growth dn)
O=C(CCCCCN1C(=O)c2ccccc2C1=O)Oc1ccc2c3c(c(=O)oc2c1)CCC3	RAM inhibit 11 (no result: hDAT+cocaine)
O=C(CSc1nnnn1-c1cccc2ccccc12)N1CCOCC1	Measles CPE 36
COC(=O)c1cccc(S(=O)(=O)N(Cc2ccco2)Cc2cc3cc(OC)c(OC)cc3[nH]c2=O)c1	RAM inhibit 8.9
COc1ccccc1CN(C)CC(=O)Nc1ccc(Cl)cc1F	none (no result: hDAT+cocaine, Yeast life ext, Measles CPE, BB579 growth dn)
O=C(NCc1ccc2[nH]c3c(c2c1)CCCC3)c1ccc(S(=O)(=O)N2CCCCC2)cc1	none
Cc1nc2ccc(NC(=O)c3cc([N+](=O)[O-])cc([N+](=O)[O-])c3Cl)cc2s1	BB579 growth dn 89 (no result: hDAT+cocaine)
COc1cc(Cl)c(C)cc1NC(=O)COC(=O)c1cc[n+]([O-])cc1	none (no result: hDAT+cocaine, Yeast life ext, Measles CPE, BB579 growth dn)
CN(c1ccc(C(=O)NCCSCc2c(F)cccc2Cl)cc1)S(C)(=O)=O	none (no result: hDAT+cocaine, Yeast life ext, Measles CPE, BB579 growth dn)
CCSc1nc(O)c(C2OC(=O)c3c2ccc(OC)c3OC)c(=O)n1CC (stereo unspecified)	none
COc1cc2c(cc1NC(=S)NC(=O)/C=C/c1ccc(OC)c(OC)c1)oc1ccccc12	Measles CPE 53.4 (no result: hDAT+cocaine)
CCCC(=O)n1nc(-c2ccc(C)cc2)nc1NCc1ccco1	none (no result: hDAT+cocaine, Yeast life ext, Measles CPE, BB579 growth dn)
c1ccc(Oc2cc(-c3ccccc3)nc(-c3ccccc3)n2)cc1	RAM inhibit 10.0 (no result: hDAT+cocaine)
Cc1nn2c(nc1=O)NNC2(C)C(C)(C)C (stereo unspecified)	none (no result: hDAT+cocaine, Yeast life ext, Measles CPE, BB579 growth dn)
Cc1ccc(NC(CNS(=O)(=O)c2ccc(Cl)cc2)c2ccccc2)cc1 (stereo unspecified)	WT yeast gro inh 88
COCCn1c(SCC(=O)Nc2ncc(C)s2)nc2sc3c(c2c1=O)CCC3	none
C#CCn1c(C)cc(C)c(S(=O)(=O)c2ccccc2)c1=O	none (no result: hDAT+cocaine, Yeast life ext, Measles CPE, BB579 growth dn)
CCCc1cc(=O)[nH]c(SCC(=O)NCCC2=CCCCC2)n1	none (no result: hDAT+cocaine, Yeast life ext, Measles CPE, BB579 growth dn)
S=C(NCc1ccc2[nH]c3c(c2c1)CCCC3)Nc1ccccc1	WT yeast gro inh 76
COCCCn1c(=O)/c(=C\c2ccccc2OC(F)F)s/c1=C(/C#N)C(=O)N1CCOCC1	RAM inhibit 9.1 (no result: hDAT+cocaine, Yeast life ext, Measles CPE, BB579 growth dn)
Cc1cccc(C(=O)NC(=S)Nc2ccccc2C(F)(F)F)c1	none (no result: hDAT+cocaine)
COc1ccccc1OCCC(=O)OCC(=O)NC(C)c1ccccc1 (stereo unspecified)	none (no result: hDAT+cocaine)
